From publication PMC3529830 (Chemistry & biology, 2012)

What was measured:
[1] = system: A549 cells; details: 1 μM; ref Czesny et al., 2009; cited from earlier work
[2] = system: NIH3T3 cells; details: 1 μM; ref Czesny et al., 2009; cited from earlier work
[3] = system: P. falciparum; details: 1 μM; ref Czesny et al., 2009; cited from earlier work
[4] = Host toxicity in P. berghei infected mice during treatment; details: daily I.V. doses, scruffy coat, significant weight loss
[5] = system: P. berghei; assay: P. berghei mouse model of malaria, parasitemia; format: in vivo, Plasmodium berghei in Balb/c mice; details: tolerated dose, I.V. daily for 3 consecutive days
[6] = 5 consecutive days of treatment; ref Demo et al., 2007; cited from earlier work
[7] = system: non-confluent human foreskin fibroblast (HFF) cells; assay: HFF cell toxicity assay; format: cell-based; details: read-out: EC50, host cell killing
[8] = molecular target: putative β5 subunit of P. falciparum proteasome (Plasmodium falciparum, UniProt Q8IJT1); assay: Proteasome activity in intact inhibitor-treated trophozoites by MV151 labeling; format: cell-based
Summary of the method: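 P. falciparum culture at ~15% parasitemia; intact trophozoites exposed 1 hr to a range of inhibitor concentrations, then pelleted and washed 3× in fresh medium. Hypotonic lysis (50 mM Tris pH 7.4, 5 mM MgCl2, 1 mM DTT) on ice 1 hr. ≥2 μg lysate labeled with 2 μM MV151, 37°C 1 hr. Run on 12% SDS-PAGE, TAMRA fluorescence scan. Band intensity expressed as % of DMSO; curve fit to IC50; 3 independent experiments.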

[9] = system: P. falciparum proteasome; assay: Recovery of P. falciparum proteasome activity after inhibitor washout; format: cell-based, Plasmodium falciparum
[10] = system: P. falciparum; assay: P. falciparum replication assay; format: cell-based; details: Plasmodium falciparum, read-out: EC50, parasite replication
[11] = system: P. falciparum gametocytes; assay: P. falciparum gametocyte viability assay; format: cell-based, Plasmodium falciparum; details: 24 hr treatment
[12] = rat P. berghei model; ref Gantt et al., 1998; cited from earlier work

## CC[C@H](C)[C@H](NC(=O)[C@H]([C@@H](C)CC)N(C)C(C)=O)C(=O)N[C@H](C(=O)N[C@@H](CC(C)C)C(=O)[C@@]1(C)CO1)[C@@H](C)O [epoxomicin]
[1]
  decrease in viability: 20%
[2]
  decrease in viability: 20%
[3]
  effect on P. falciparum replication: completely blocking

## CC(C)C[C@H](NC(=O)[C@H](CCc1ccccc1)NC(=O)CN1CCOCC1)C(=O)N[C@@H](Cc1ccccc1)C(=O)N[C@@H](CC(C)C)C(=O)[C@@]1(C)CO1 [carfilzomib, Carfilzomib]
[4]
  dose at which mice started to develop signs of compound toxicity: 1 mg/kg
[5]
  effect on parasite burden: only a very minor effect on parasite burden at day 3
[6]
  maximum tolerable dose: 2 mg/kg
[7]
  EC50: 492 nM
[8]
  IC50: 25 nM
[9]; 100 nM dose, activity determined 10 hr after washout
  inhibitor exposure necessary to prevent recovery of proteasome activity: at least 6 hr
[9]; 1 μM, 1 hr treatment, 47 hrs after compound washout
  recovery of proteasome activity after washout: substantial recovery of proteasome activity
[9]; 1 hr treatment of trophozoites, washout, depending on the dose
  time to recovery of proteasome activity after inhibitor removal: ≤ 24 h
[10]
  EC50: 28.8 nM
[11]
  activity against gametocytes: effective towards gametocytes

## CC(=O)N[C@@H](CSC(=O)[C@]1([C@@H](O)C(C)C)NC(=O)[C@H](C)[C@@H]1O)C(=O)O [lactacystin, Lactacystin]
[12]
  host toxicity: significant host toxicity
